Screens deposited in PubChem BioAssay by several laboratories.
This is a sample that favours compounds with a hit; in the whole collection about 3.2% have one here.
NR2E3 ag-1 = NR2E3 (human) agonism; Q9Y5X4; GST-NR2E3/biotin-RetCOR TR-FRET, 1536-well; inhibition of corepressor binding, % at 4.78 µM; 320,000 tested, 0.12% active; AID 2300;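 active = percent inhibition above the cutoff of mean plus 3 SD of all tested compounds, set per screening campaign, cut at about 20% in these data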;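 note: 0% = DMSO wells and 100% = biotin wells as full block of FRET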
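System: GST-NR2E3 and biotin-RetCOR proteins; probe or stimulus: 7 nM biotin-RetCOR; doses: compound at 4.8 µM, single dose; schedule: Compound–protein incubation for 5 h at 4 °C; detection: time-resolved FRET; read-out: percent inhibition; controls: biotin wells as high control, 0.6% DMSO wells as low control; format: 1536-well plates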
NR2E3 ag-2 = activates human NR2E3 receptor; Q9Y5X4; CHO-S Gal4-NCOR/VP16-NR2E3 two-hybrid, luciferase; inhibition of corepressor binding, % at 3.98 µM; 360,000 tested, 0.35% active;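 active = inhibition above the mean of all tested compounds plus 3 SD, cut at about 70% in these data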;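 note: 0% = DMSO with NR2E3 transfected cells and 100% = cells lacking NR2E3 construct; higher means lower luciferase signal from less NR2E3 corepressor binding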
DAX1 inh-1 = DAX1 (NR0B1) inhibition, primary screen. HEK293T StAR-luciferase reporter, SF-1/DAX-1 repression relief. inhibition, % at 6.8 µM. 370,000 tested, 1.1% active;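 active = inhibition above the mean over all tested compounds plus 3 SD, cut at about 3.6% in these data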;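 note: 0% = DAX-1 cells with DMSO and 100% = cells lacking DAX-1 with DMSO; higher inhibition means more luminescence from relief of DAX-1 repression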
GASC-1 inh = blocks human GASC-1 demethylase activity | 330,000 tested, 0.069% active | GST-JMJD2C(1-420) H3K9me3 demethylation, DELFIA europium | inhibition, % at 2.35 µM | Q9H3R0 | AID 2099;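 active = more than half of a compound's replicate wells show inhibition beyond 50%, single wells judged on their own value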;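 note: signal counts dimethyl H3K9 product captured on neutravidin plate; 0% = median of DMSO wells and 100% = 0.3 times that DMSO median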
Target sequence (Q9H3R0 1-420 limits assumed): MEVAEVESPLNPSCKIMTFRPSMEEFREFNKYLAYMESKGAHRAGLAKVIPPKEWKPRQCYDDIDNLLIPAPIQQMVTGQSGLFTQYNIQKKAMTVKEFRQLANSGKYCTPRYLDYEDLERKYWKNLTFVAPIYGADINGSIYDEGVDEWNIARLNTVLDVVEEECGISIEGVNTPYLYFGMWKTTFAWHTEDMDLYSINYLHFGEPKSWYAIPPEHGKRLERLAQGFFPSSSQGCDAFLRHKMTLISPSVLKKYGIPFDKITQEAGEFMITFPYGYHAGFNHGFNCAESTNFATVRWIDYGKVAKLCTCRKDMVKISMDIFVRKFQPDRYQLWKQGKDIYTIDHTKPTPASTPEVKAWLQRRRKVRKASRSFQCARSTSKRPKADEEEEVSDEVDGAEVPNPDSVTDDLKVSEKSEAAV
SMARCA2 activ = activators of SMARCA2 function; MG213 cells, MMTV-luciferase reporter, dexamethasone, overnight; activation, % at 9.1 µM; 370,000 tested, 1% active; in the data active = activation above about 7.8%;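 note: 0% = vehicle wells and 100% = reference activator wells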
DAX1 inh-2 = inhibitors of human orphan nuclear receptor DAX1 (NR0B1). HEK293 Gal4-DAX1 luciferase reporter, luminescence. inhibition, % at 6.75 µM. 340,000 tested, 0.99% active. AID 504766;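 active = inhibition above the mean over all tested compounds plus 3 SD, cut at about 4.2% in these data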;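 note: 0% = DAX1-transfected cells with DMSO and 100% = empty-vector control cells with DMSO; inhibition shows as a rise in luminescence from relieved DAX1 repression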
Active calls of the source: *; · = no result given.

SMILES	NR2E3 ag-1	NR2E3 ag-2	DAX1 inh-1	GASC-1 inh	SMARCA2 activ	DAX1 inh-2
O=S(=O)(/N=C(/Nc1nc2ccccc2s1)c1ccccc1)c1ccc(F)cc1	·	-25	4.4*	·	5	6.4*
C=CCn1c(SC(C)C(N)=O)nc2sc(CC)cc2c1=O (stereo not drawn)	1	-3	-1	7	-1	·
CCCc1cc(=O)[nH]c(SCCN2C(=O)c3ccccc3C2=O)n1	-2	9	1	-3	3	5.5*
O=C(CSc1nnc(-c2ccccc2)n1Cc1ccco1)Nc1ccc(OCc2ccccc2)cc1	·	·	-1	·	-7	·
O=C(NCC1CCCO1)c1cc2c(s1)CCC2 (stereo not drawn)	4	-65	2	-7	2	4
COc1cccc(-c2noc(-c3ccc(Br)o3)n2)c1	1	-113	4.4*	·	5	3
O=C(Nc1cccnc1Cl)c1ccc(Cl)cc1	0	4	1	2	3	2
O=C(O)c1cccc(N=NN2CCOCC2)c1	3	-25	3.7*	9	4	·
O=C(CSc1nc2ccccc2n1Cc1ccccc1)NN=C/C=C/c1ccccc1	·	·	0	·	-3	·
c1ccc(CCc2nc(-c3ccccc3)no2)cc1	-3	4	1	-9	1	0
C=CCN1C(=O)[C@@H](CC(=O)NCCCOCCCC)[C@]2(C(=O)OC)CCCCC=C12	·	·	-1	·	-2	·
COc1ccc(-c2nnc(SCC(=O)NC3CC3)o2)c(OC)c1	·	-44	4.3*	·	0	-1
N/C(=N\OC(=O)c1cccs1)c1ccc(Cl)cc1	-4	-42	1	7	1	·
O=C(O)c1ccc(N/N=C/C2=Cc3ccccc3OC2)cc1	0	-112	4.1*	11	0	11*
Cc1c(C(=O)N(Cc2ccco2)Cc2cccs2)oc2ccccc12	-2	-23	1	-5	3	5.5*
CCCCNC(=O)C[C@@H]1C[C@]2(C(=O)OCC)CCC3=C2N(CCC3)C1=O	·	·	0	·	-3	·
CCOC(=O)C1=C(C)C(c2ccc(OC)cc2OC)NC(=O)N1 (stereo not drawn)	2	16	0	5	1	0
N#CCC(=O)Nc1ccc(C(=O)OCC(=O)c2c[nH]c3ccccc23)cc1	·	8	-1	0	7.9*	-1
Clc1nn2cnnc2c2ccccc12	-2	-4	0	2	-1	6.2*
NC(=O)Cc1cccc(C(=O)c2ccccc2)c1N	·	·	-1	·	-5	·
CCC(=O)Nc1cccc2c1C(=O)N(C)C2=O	1	-16	0	-3	0	4
COC(=O)CSc1nc2ccc(C)cc2[nH]1	1	12	1	17	3	1
COC(=O)[C@]12C=CCN1[C@H](c1ccc(Cl)cc1)c1c(c3ccccc3n1S(=O)(=O)c1ccc(C)cc1)C2	·	·	0	·	-1	·
O=C(Nc1ccccc1)OC[C@@H]1CSCCS(=O)(=O)N1	·	·	3	·	0	·
CN(C1CCCCC1)S(=O)(=O)c1ccc2c(c1)c(=O)c(C(=O)NCCCN1CCCC1)cn2C	0	-34	1	-1	2	4.9*
SMILES	NR2E3 ag-1	NR2E3 ag-2	DAX1 inh-1	GASC-1 inh	SMARCA2 activ	DAX1 inh-2
COCC(=O)n1nc(-c2ccccc2)nc1NCc1cccs1	·	-19	2	·	4	5.2*
CCc1nnc(NC(=S)Nc2ccccc2)s1	0	20	2	-8	7.8*	0
COc1ccccc1-c1cccc([C@@H]2C[C@H]3[C@H](CON3C)CN2C(C)=O)c1	·	7	3.7*	·	-6	-1
CC(O)CNc1nc2sc3c(c2c(=O)n1CCc1ccccc1)CCCCC3 (stereo not drawn)	1	-66	-1	6	-2	6.5*
CCCC1(C(=O)O)NC(c2ccc(OC)cc2O)C2C(=O)N(c3ccc(OC)cc3)C(=O)C21 (stereo not drawn)	1	-9	0	3	2	2
CC(=O)Nc1ccc(O)cc1	-2	11	1	·	0	5.8*
